# Laboratory results reported in ChEMBL document CHEMBL5357024, “MDM2 Antagonist Idasanutlin Reduces HDAC1/2 Abundance and Corepressor Partners but Not HDAC3” (ACS Med Chem Lett, 2024).
# pIC50: −log10 of the molar value. Active and inactive are the calls of the source. The calls are words filed in the database; no cut-off is given here.
# Assays:
# [1] = target: T1, Paired amphipathic helix protein Sin3a (Homo sapiens) (UniProt Q96ST3); experiment: Induction of SIN3A degradation in human HCT-116 cells assessed as reduction in SIN3A abundance by measuring remaining activity at 10 uM measured after 24 hrs by Western blot analysis (reference value: 100%); format: cell-based
# T1 sequence (whole entry): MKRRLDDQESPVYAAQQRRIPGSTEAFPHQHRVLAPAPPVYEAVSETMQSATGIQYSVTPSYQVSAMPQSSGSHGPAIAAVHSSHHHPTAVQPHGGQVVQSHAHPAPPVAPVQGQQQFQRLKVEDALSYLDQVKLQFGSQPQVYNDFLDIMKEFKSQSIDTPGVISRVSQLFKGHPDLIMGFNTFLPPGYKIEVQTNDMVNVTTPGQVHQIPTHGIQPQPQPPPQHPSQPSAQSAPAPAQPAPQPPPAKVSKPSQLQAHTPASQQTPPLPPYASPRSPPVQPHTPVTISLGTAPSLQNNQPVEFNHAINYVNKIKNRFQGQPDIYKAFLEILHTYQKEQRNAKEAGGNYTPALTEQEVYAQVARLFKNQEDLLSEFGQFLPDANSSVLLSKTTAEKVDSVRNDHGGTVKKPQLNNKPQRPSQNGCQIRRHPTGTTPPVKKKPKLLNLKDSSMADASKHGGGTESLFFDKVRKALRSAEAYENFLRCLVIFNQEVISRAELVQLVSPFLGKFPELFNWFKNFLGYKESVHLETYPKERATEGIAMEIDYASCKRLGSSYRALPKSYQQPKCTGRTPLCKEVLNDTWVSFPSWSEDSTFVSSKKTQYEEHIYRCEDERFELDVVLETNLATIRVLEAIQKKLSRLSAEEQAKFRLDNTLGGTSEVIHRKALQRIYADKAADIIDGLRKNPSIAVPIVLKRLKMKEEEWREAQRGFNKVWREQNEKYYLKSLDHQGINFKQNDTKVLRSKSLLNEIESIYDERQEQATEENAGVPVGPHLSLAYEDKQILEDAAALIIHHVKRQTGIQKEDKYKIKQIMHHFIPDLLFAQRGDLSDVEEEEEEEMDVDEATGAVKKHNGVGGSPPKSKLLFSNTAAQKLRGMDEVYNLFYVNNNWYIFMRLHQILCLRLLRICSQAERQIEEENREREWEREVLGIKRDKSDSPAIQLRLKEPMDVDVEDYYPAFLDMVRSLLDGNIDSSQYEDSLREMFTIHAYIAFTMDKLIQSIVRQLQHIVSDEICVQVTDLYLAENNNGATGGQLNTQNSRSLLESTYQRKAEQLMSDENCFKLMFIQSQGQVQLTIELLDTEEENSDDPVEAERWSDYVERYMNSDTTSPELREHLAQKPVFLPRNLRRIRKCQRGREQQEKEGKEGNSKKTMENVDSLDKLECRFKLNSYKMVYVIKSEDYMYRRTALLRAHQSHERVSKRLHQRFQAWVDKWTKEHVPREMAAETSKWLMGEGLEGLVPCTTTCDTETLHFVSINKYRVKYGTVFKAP
# Outline: (§1)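 HCT116 cells seeded in six-well plates for 24 h, then exposed 24 h to compound (0.01–10 μM) or DMSO in fresh medium. Lysis in Tris-HCl/NaCl/NP-40/Triton X-100 with protease inhibitor. Bradford-normalised 30 μg protein per lane. Quantitative Western blot used specific HDAC1, HDAC2, HDAC3, LSD1 or Sin3a antibodies with IRDye secondaries. Abundance compared with DMSO, n = 2 replicates.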
# [2] = target: Lysine-specific histone demethylase 1A (Homo sapiens) (UniProt O60341); experiment: Induction of LSD1 degradation in human HCT-116 cells assessed as reduction in LSD1 abundance by measuring remaining activity at 10 uM measured after 24 hrs by Western blot analysis (reference value: 100%); format: cell-based; outline: as §1
# HCT-116 [3] = experiment: Effect on histone H3 lysine K56 acetylation in human HCT-116 cells assessed as increase in H3K56ac level at 10 uM by Western blot analysis; format: functional, cell-based
# Outline: (§2)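 HCT116 cells (DMEM, 10% FBS, glutamine/pen/strep, 37 °C, 5% CO2) seeded 24 h, then treated with DMSO or compound in fresh medium. Pellets after lysis were acid-extracted with 0.4 N H2SO4 at 4 °C overnight. Acid histone extract run on 4–12% bis-Tris gels, transferred to nitrocellulose and probed for H3K56ac. IRDye secondaries with infrared imaging.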
# [4] = target: von Hippel-Lindau disease tumor suppressor/Histone deacetylase 3 (Homo sapiens) (UniProt O15379+P40337); experiment: PROTAC activity at VHL/HDAC3 in human HCT-116 cells assessed as reduction in HDAC3 abundance by measuring remaining activity at 10 uM measured after 24 hrs by Western blot analysis (reference value: 100%); format: cell-based
# Chain of von Hippel-Lindau disease tumor suppressor/Histone deacetylase 3 (Homo sapiens) (O15379 whole entry, looked up): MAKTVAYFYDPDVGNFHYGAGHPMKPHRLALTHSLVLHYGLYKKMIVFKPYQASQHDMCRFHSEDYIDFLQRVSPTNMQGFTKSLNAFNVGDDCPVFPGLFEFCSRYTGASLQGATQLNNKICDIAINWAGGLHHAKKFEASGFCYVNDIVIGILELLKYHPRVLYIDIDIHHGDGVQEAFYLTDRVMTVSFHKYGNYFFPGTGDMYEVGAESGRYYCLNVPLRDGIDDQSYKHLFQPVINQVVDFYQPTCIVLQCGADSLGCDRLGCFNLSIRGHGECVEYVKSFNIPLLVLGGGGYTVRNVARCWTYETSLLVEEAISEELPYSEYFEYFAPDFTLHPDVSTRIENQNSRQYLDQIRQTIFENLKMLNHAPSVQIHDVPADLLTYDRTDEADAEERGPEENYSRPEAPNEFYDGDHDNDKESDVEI
# Chain of von Hippel-Lindau disease tumor suppressor/Histone deacetylase 3 (Homo sapiens) (P40337 whole entry, looked up): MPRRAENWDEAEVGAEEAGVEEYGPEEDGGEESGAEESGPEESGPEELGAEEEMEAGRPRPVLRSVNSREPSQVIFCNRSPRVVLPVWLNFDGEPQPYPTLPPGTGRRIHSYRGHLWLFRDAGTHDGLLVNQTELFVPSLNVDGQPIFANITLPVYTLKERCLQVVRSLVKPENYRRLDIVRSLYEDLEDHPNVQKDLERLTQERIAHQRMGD
# Outline: (§3)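 HCT116 cells in DMEM with 10% FBS and glutamine/penicillin/streptomycin at 37 °C, 5% CO2. Seeded 4 × 10^5 cells/well, after 24 h treated 24 h with DMSO or compound in fresh medium. Lysed in Tris-HCl/NaCl/NP-40/Triton X-100 buffer with protease inhibitor, Bradford-quantified, 30 μg protein per lane. Quantitative Western blot with specific HDAC1/2/3 antibodies, IRDye secondaries, infrared imaging, versus DMSO. n = 2 replicates.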
# [5] = target: von Hippel-Lindau disease tumor suppressor/Histone deacetylase 2 (Homo sapiens) (UniProt Q92769+P40337); experiment: PROTAC activity at VHL/HDAC2 in human HCT-116 cells assessed as decrease in HDAC2 abundance by measuring remaining activity at 10 uM measured after 24 hrs by Western blot analysis (reference value: 100%); format: cell-based; outline: as §3
# Chain of von Hippel-Lindau disease tumor suppressor/Histone deacetylase 2 (Homo sapiens) (P40337 whole entry, looked up): as above
# Chain of von Hippel-Lindau disease tumor suppressor/Histone deacetylase 2 (Homo sapiens) (Q92769 whole entry, looked up): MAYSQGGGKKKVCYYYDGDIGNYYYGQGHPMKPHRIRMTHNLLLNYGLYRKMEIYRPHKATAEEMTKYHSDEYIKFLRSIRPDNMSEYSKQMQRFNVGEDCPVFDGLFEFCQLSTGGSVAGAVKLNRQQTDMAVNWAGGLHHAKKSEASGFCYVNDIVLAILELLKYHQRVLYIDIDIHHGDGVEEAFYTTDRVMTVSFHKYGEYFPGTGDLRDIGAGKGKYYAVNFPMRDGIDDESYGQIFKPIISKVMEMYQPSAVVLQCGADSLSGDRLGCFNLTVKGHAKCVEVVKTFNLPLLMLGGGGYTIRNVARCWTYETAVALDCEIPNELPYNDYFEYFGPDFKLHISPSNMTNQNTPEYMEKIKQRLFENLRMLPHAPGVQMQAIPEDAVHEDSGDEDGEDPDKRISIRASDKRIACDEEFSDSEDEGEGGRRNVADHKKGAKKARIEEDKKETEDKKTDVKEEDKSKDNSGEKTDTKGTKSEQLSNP
# [6] = target: von Hippel-Lindau disease tumor suppressor/Histone deacetylase 1 (Homo sapiens) (UniProt Q13547+P40337); experiment: PROTAC activity at VHL/HDAC1 in human HCT-116 cells assessed as decrease in HDAC1 abundance by measuring remaining activity at 10 uM measured after 24 hrs by Western blot analysis (reference value: 100%); format: cell-based; outline: as §3
# Chain of von Hippel-Lindau disease tumor suppressor/Histone deacetylase 1 (Homo sapiens) (P40337 whole entry, looked up): as the sequence (P40337 whole entry, looked up) above
# Chain of von Hippel-Lindau disease tumor suppressor/Histone deacetylase 1 (Homo sapiens) (Q13547 whole entry, looked up): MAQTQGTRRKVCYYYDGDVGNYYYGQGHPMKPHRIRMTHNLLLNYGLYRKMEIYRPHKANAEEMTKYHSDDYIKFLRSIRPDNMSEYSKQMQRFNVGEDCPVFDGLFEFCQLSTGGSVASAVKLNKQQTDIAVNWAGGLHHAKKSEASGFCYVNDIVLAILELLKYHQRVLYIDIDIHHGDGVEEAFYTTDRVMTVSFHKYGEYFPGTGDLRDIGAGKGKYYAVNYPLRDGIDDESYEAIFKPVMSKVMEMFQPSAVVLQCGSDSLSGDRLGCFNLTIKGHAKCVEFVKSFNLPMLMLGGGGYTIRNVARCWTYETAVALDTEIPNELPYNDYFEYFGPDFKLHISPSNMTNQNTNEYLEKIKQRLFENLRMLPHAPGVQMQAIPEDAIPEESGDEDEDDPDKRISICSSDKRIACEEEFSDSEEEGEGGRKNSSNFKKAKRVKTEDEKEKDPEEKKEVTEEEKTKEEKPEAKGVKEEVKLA
# [7] = target: T2, E3 ubiquitin-protein ligase Mdm2/Histone deacetylase 1 (Homo sapiens) (UniProt Q00987+Q13547); experiment: PROTAC activity at MDM2/HDAC1 in human HCT-116 cells assessed as decrease in HDAC1 abundance by measuring remaining activity at 1 uM measured after 24 hrs by Western blot analysis (reference value: 100%); format: cell-based; outline: as §1
# T2 sequence (Q00987 whole entry, looked up): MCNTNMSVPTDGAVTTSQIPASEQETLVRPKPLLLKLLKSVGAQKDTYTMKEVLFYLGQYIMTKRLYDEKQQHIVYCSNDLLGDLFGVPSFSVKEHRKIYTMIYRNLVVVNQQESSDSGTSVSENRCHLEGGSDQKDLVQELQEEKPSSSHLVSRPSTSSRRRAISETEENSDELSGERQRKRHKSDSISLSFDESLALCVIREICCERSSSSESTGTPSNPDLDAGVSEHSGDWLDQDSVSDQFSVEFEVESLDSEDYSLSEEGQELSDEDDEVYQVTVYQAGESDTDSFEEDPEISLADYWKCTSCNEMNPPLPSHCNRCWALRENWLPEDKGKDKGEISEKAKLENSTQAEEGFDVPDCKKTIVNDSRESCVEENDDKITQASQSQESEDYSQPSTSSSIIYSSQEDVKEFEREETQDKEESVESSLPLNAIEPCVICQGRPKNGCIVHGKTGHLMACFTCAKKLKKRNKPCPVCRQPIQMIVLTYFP
# T2 sequence (Q13547 whole entry, looked up): as the sequence (Q13547 whole entry, looked up) above
# [8] = target: T2, E3 ubiquitin-protein ligase Mdm2/Histone deacetylase 1 (Homo sapiens); experiment: PROTAC activity at MDM2/HDAC1 in human HCT-116 cells assessed as decrease in HDAC1 abundance by measuring remaining activity at 0.1 uM measured after 24 hrs by Western blot analysis (reference value: 100%); format: cell-based; outline: as §1
# [9] = target: T3, E3 ubiquitin-protein ligase Mdm2/Histone deacetylase 3 (Homo sapiens) (UniProt Q00987+O15379); experiment: PROTAC activity at MDM2/HDAC3 in human HCT-116 cells assessed as reduction in HDAC3 abundance by measuring remaining activity at 1 uM measured after 24 hrs by Western blot analysis (reference value: 100%); format: cell-based; outline: as §3
# T3 sequence (O15379 whole entry, looked up): as the sequence (O15379 whole entry, looked up) above
# T3 sequence (Q00987 whole entry, looked up): as the sequence (Q00987 whole entry, looked up) above
# [10] = target: T4, E3 ubiquitin-protein ligase Mdm2/Histone deacetylase 2 (Homo sapiens) (UniProt Q00987+Q92769); experiment: PROTAC activity at MDM2/HDAC2 in human HCT-116 cells assessed as decrease in HDAC2 abundance by measuring remaining activity at 10 uM measured after 24 hrs by Western blot analysis (reference value: 100%); format: cell-based; outline: as §1
# T4 sequence (Q00987 whole entry, looked up): as above
# T4 sequence (Q92769 whole entry, looked up): as the sequence (Q92769 whole entry, looked up) above
# [11] = target: T4, E3 ubiquitin-protein ligase Mdm2/Histone deacetylase 2 (Homo sapiens); experiment: PROTAC activity at MDM2/HDAC2 in human HCT-116 cells assessed as decrease in HDAC2 abundance by measuring remaining activity at 0.1 uM measured after 24 hrs by Western blot analysis (reference value: 100%); format: cell-based; outline: as §1
# [12] = target: T3, E3 ubiquitin-protein ligase Mdm2/Histone deacetylase 3 (Homo sapiens); experiment: PROTAC activity at MDM2/HDAC3 in human HCT-116 cells assessed as reduction in HDAC3 abundance by measuring remaining activity at 10 uM measured after 24 hrs by Western blot analysis (reference value: 100%); format: cell-based; outline: as §3
# [13] = target: T4, E3 ubiquitin-protein ligase Mdm2/Histone deacetylase 2 (Homo sapiens); experiment: PROTAC activity at MDM2/HDAC2 in human HCT-116 cells assessed as decrease in HDAC2 abundance by measuring remaining activity at 1 uM measured after 24 hrs by Western blot analysis (reference value: 100%); format: cell-based; outline: as §1
# [14] = target: T2, E3 ubiquitin-protein ligase Mdm2/Histone deacetylase 1 (Homo sapiens); experiment: PROTAC activity at MDM2/HDAC1 in human HCT-116 cells assessed as decrease in HDAC1 abundance by measuring remaining activity at 10 uM measured after 24 hrs by Western blot analysis (reference value: 100%); format: cell-based; outline: as §1
# [15] = target: T3, E3 ubiquitin-protein ligase Mdm2/Histone deacetylase 3 (Homo sapiens); experiment: PROTAC activity at MDM2/HDAC3 in human HCT-116 cells assessed as reduction in HDAC3 abundance by measuring remaining activity at 0.1 uM measured after 24 hrs by Western blot analysis (reference value: 100%); format: cell-based; outline: as §3
# HCT-116 [16] = experiment: Effect on histone H3 lysine K56 acetylation in human HCT-116 cells assessed as increase in H3K56ac level at 0.1 to 10 uM by Western blot analysis; format: functional, cell-based; conditions: dose 0.1-10 µM; outline: as §2
# [17] = target: Histone deacetylase 3 (Homo sapiens) (UniProt O15379); experiment: Induction of HDAC3 degradation in human HCT-116 cells assessed as reduction in HDAC3 abundance by measuring remaining activity at 10 uM measured after 24 hrs by Western blot analysis; format: cell-based; outline: as §1
# Chain of Histone deacetylase 3 (Homo sapiens) (O15379 whole entry): as the sequence (O15379 whole entry, looked up) above
# [18] = target: Histone deacetylase 3 (Homo sapiens) (UniProt O15379); experiment: Induction of HDAC3 degradation in human HCT-116 cells assessed as reduction in HDAC3 abundance by measuring remaining activity at 1 uM measured after 24 hrs by Western blot analysis; format: cell-based; outline: as §1
# [19] = Inhibition of LSD1-CoREST-HDAC (unknown origin) by AMC-fluorescence assay; set-up: species or system Homo sapiens
Compound,Activity [1],Activity [2],Activity (HCT-116 [3]),Activity [4],Activity [5],Activity [6],Activity [7],Activity [8],Activity [9],Activity [10],Activity [11],Activity [12],Activity [13],Activity [14],Activity [15],Activity (HCT-116 [16]),Activity [17],Activity [18],pIC50 [19]
Cc1ncsc1-c1ccc(CNC(=O)[C@@H]2C[C@@H](O)CN2C(=O)[C@@H](NC(=O)CCCCCCCCCCC(=O)Nc2ccc(C(=O)Nc3ccccc3N)cc2)C(C)(C)C)cc1,85%,97%,Active,88%,58%,37%,,,,,,,,,,,,,
COc1cc(C(=O)NCCCCCCCC(=O)Nc2ccc(C(=O)Nc3ccccc3N)cc2)ccc1NC(=O)[C@@H]1N[C@@H](CC(C)(C)C)[C@](C#N)(c2ccc(Cl)cc2F)[C@H]1c1cccc(Cl)c1F,,,,,,,88%,93%,114%,100%,100%,109%,101%,101%,114%,,,,
COc1cc(C(=O)NCCOCCOCCOCCC(=O)Nc2ccc(C(=O)Nc3ccccc3N)cc2)ccc1NC(=O)[C@@H]1N[C@@H](CC(C)(C)C)[C@](C#N)(c2ccc(Cl)cc2F)[C@H]1c1cccc(Cl)c1F,,,,,,,85%,91%,128%,84%,102%,122%,94%,65%,112%,inactive,,,
COc1cc(C(=O)O)ccc1NC(=O)[C@@H]1N[C@@H](CC(C)(C)C)[C@](C#N)(c2ccc(Cl)cc2F)[C@H]1c1cccc(Cl)c1F,,,,,,,,,,,,,,,,,101%,110%,
COc1cc(C(=O)NCCCCCCCCCCCC(=O)Nc2ccc(C(=O)Nc3ccccc3N)cc2)ccc1NC(=O)[C@@H]1N[C@@H](CC(C)(C)C)[C@](C#N)(c2ccc(Cl)cc2F)[C@H]1c1cccc(Cl)c1F,,,,,,,103%,98%,102%,103%,100%,118%,101%,109%,101%,,,,
CC(=O)Nc1ccc(C(=O)Nc2ccccc2N)cc1 [TACEDINALINE],81%,109%,Active,,,,,,,,,,,,,,138%,122%,~6.30
